Legend:
[1] = system: murine models of liver fibrosis; settings: due to hepatic stellate cell inactivation and macrophage migration; cited from earlier work
[2] = system: patients with HCV and HBV liver cirrhosis; assay: Child-Pugh; type: in vivo, human; settings: 12 weeks after PRI-724 administration
Summary of the method: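 Patients with HCV- or HBV-induced cirrhosis (Child–Pugh A or B) received the test compound at 280 mg/m² by 4 h IV infusion twice weekly for 12 weeks. Child–Pugh class and score were assessed at baseline and 12 weeks post-treatment. Fourteen patients were analysed, with one who discontinued excluded.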

[3] = system: patients with HCV and HBV liver cirrhosis; assay: Serum ALB, PT and TBIL; type: in vivo, human; settings: 14 patients
[4] = system: patients with HCV and HBV liver cirrhosis; assay: Serum fibrosis markers; type: in vivo, human; settings: before vs 12 weeks after PRI-724 administration
Summary of the method: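 As an exploratory endpoint, serum hyaluronic acid and type IV collagen type S were measured before and 12 weeks after a course of 280 mg/m² test compound (4 h IV infusion, twice weekly, 12 weeks). Subjects were patients with HCV/HBV cirrhosis, and mean levels were compared.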

[5] = system: patients with HCV and HBV liver cirrhosis; assay: Collagen proportionate area; type: in vivo, human; settings: baseline vs 12 weeks after PRI-724 administration, 280 mg/m^2/4 h
[6] = system: patients with HCV and HBV liver cirrhosis; assay: FIB-4 index, post-hoc analysis; type: in vivo, human; settings: before and after administration
Summary of the method: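 This post-hoc analysis covered HCV/HBV cirrhosis patients given 280 mg/m² of the test compound by 4 h IV infusion twice weekly for 12 weeks. FIB-4 index was calculated before and after administration.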

[7] = system: patients with HCV and HBV liver cirrhosis; assay: Ishak; type: in vivo, human
Summary of the method: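 Liver biopsies were taken at screening (baseline) and within 2 weeks of the final dose of 280 mg/m²/4 h IV twice weekly for 12 weeks. Three independent pathologists scored slides blinded, using Knodell scoring and Ishak-modified HAI for necroinflammation and fibrosis stage. Thirteen of 15 patients were evaluable; one was excluded for poor sample quality and one discontinued.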

[8] = 280mg/m^2/4 h, 12 weeks, 13 patients

Substance: PRI-724
- Anti-fibrotic effect [1]: exhibits anti-fibrotic effects
- Change of CP class in the seven patients with CP class B at baseline [2]: two improved to class A, four remained unchanged, and one worsened
- Serum ALB level [3]: improved from baseline at some time after PRI-724 administration
- Serum TBIL level [3]: improved from baseline at some time after PRI-724 administration
- Serum M2BPGi, mean level [4]: lower relative to baseline levels but not statistically significant
- Serum hyaluronic acid, mean level [4]: no difference in mean levels
- Serum procollagen III peptide, mean level [4]: lower relative to baseline levels but not statistically significant
- Serum type IV collagen type S, mean level [4]: no difference in mean levels
- Collagen proportionate area of the whole liver tissue [5]: no statistically significant change was observed
- FIB-4 index [6]: statistically significant decrease
- Patients with change in Fibrosis score from baseline of 0 [7, 8]: 6
- Patients with change in Fibrosis score from baseline of 1 [7, 8]: 3
- Patients with change in Fibrosis score from baseline of 2 [7, 8]: 1
- Patients with change in Fibrosis score from baseline of -1 [7, 8]: 1
- Patients with change in Fibrosis score from baseline of -2 [7, 8]: 2
- Patients with change in Necroinflammatory score from baseline of 0 [7, 8]: 5
- Patients with change in Necroinflammatory score from baseline of 1 [7, 8]: 2
- Patients with change in Necroinflammatory score from baseline of 2 [7, 8]: 2
- Patients with change in Necroinflammatory score from baseline of -1 [7, 8]: 2
- Patients with change in Necroinflammatory score from baseline of -2 [7, 8]: 2
- Mean activity score ([7]; after 12-week PRI-724 administration): No change was observed

Reference: PMC9126795 (eBioMedicine, 2022)
